Numbered stars: 1 amine (or outer) side, 2 acyl side, 3 side chain; on linkers, the order of the positions; unused ones are H or OH. Bridge positions count the residues as written; N and C are the ends. Square brackets hold non-standard residues; d marks the D form. Peptide text beside a SMILES is read from it. 1Nal = N[C@@H](Cc1cccc2ccccc12)C(=O)O; 2Nal = N[C@@H](Cc1ccc2ccccc2c1)C(=O)O; CH2 = C([*:1])[*:2]
How the values were obtained:
[1] = molecular target: Delta-type opioid receptor (Rattus norvegicus) (UniProt P33533); settings: C6, 1 uM
Mu-type opioid receptor [2] = molecular target: T1, Mu-type opioid receptor (Rattus norvegicus, UniProt P33535); assay: Displacement of [3H]diprenorphine from rat mu opioid receptor expressed in rat C6 cells after 1 hr by liquid scintillation counting; type: cell-based
Method in brief: (§1)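 Membranes from C6 glioma cells stably expressing rat MOR or DOR, or CHO cells expressing human KOR (10-20 μg protein), incubated with 0.2 nM [3H]diprenorphine and increasing peptide concentrations in 50 mM Tris-HCl pH 7.4 for 1 h at 25 °C. Filtered and counted by scintillation. Nonspecific binding defined with 10 μM naloxone.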

[3] = molecular target: T2, Delta-type opioid receptor (Rattus norvegicus, UniProt P33533); assay: Displacement of [3H]diprenorphine from rat delta opioid receptor expressed in rat C6 cells after 1 hr by liquid scintillation counting; type: cell-based
Method in brief: as §1

[4] = molecular target: T3, Kappa-type opioid receptor (Homo sapiens, UniProt P41145); assay: Displacement of [3H]diprenorphine from human kappa opioid receptor expressed in CHO cells after 1 hr by liquid scintillation counting; type: cell-based
Method in brief: as §1

[5] = molecular target: Mu-type opioid receptor (Rattus norvegicus) (UniProt P33535); assay: Agonist activity at rat mu opioid receptor expressed in rat C6 cells assessed as stimulation of [35S]GTPgammaS binding at 10 uM after 1 hr by liquid scintillation counting relative to DAMGO; type: functional, cell-based
Method in brief: (§2)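 Membranes (20-30 μg protein) from C6-MOR, C6-DOR or CHO-KOR cells incubated 1 h at 25 °C in 50 mM Tris-HCl pH 7.4, 100 mM NaCl, 5 mM MgCl2 with 0.1 nM [35S]GTPγS, 100 μM GDP and peptide at 0.001-10000 nM or 10 μM. Filtered and counted.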

[6] = molecular target: Delta-type opioid receptor (Rattus norvegicus) (UniProt P33533); assay: Agonist activity at rat delta opioid receptor expressed in rat C6 cells assessed as stimulation of [35S]GTPgammaS binding at 10 uM after 1 hr by liquid scintillation counting relative to SNC80; type: functional, cell-based
Method in brief: as §2

[7] = molecular target: T3, Kappa-type opioid receptor; assay: Agonist activity at human kappa opioid receptor expressed in CHO cells assessed as stimulation of [35S]GTPgammaS binding at 10 uM after 1 hr by liquid scintillation counting relative to U69593; type: functional, cell-based
Method in brief: as §2

Mu-type opioid receptor [8] = molecular target: T1, Mu-type opioid receptor; assay: Agonist activity at rat mu opioid receptor expressed in rat C6 cells assessed as stimulation of [35S]GTPgammaS binding after 1 hr by liquid scintillation counting; type: functional, cell-based
Method in brief: as §2

[9] = molecular target: T3, Kappa-type opioid receptor; assay: Agonist activity at human kappa opioid receptor expressed in CHO cells assessed as stimulation of [35S]GTPgammaS binding after 1 hr by liquid scintillation counting; type: functional, cell-based
Method in brief: as §2

[10] = molecular target: T2, Delta-type opioid receptor; assay: Binding affinity to rat delta opioid receptor expressed in rat C6 cells; type: cell-based
Method in brief: as §1

[11] = molecular target: T2, Delta-type opioid receptor; assay: Agonist activity at rat delta opioid receptor expressed in rat C6 cells assessed as inhibition of forskolin-stimulated cAMP production after 30 mins by radioimmunoassay
[12] = molecular target: Delta-type opioid receptor (Rattus norvegicus) (UniProt P33533); settings: C6, 1 uM; remark: listed apart in the source
[13] = molecular target: Delta-type opioid receptor (Rattus norvegicus) (UniProt P33533); assay: Ratio of compound Ki to 5R,8S,11S,14S)-14-((S)-2-amino-3-(4-hydroxyphenyl)propanamido)-8,11-dibenzyl-7,10,13-trioxo-1,3-dithia-6,9,12-triazacyclopentadecane-5-carboxamide Ki for rat delta opioid receptor expressed in rat C6 cells; type: cell-based
[14] = molecular target: T3, Kappa-type opioid receptor; assay: Ratio of compound Ki to 5R,8S,11S,14S)-14-((S)-2-amino-3-(4-hydroxyphenyl)propanamido)-8,11-dibenzyl-7,10,13-trioxo-1,3-dithia-6,9,12-triazacyclopentadecane-5-carboxamide Ki for human kappa opioid receptor expressed in CHO cells; type: cell-based

T3 sequence (P41145 whole entry): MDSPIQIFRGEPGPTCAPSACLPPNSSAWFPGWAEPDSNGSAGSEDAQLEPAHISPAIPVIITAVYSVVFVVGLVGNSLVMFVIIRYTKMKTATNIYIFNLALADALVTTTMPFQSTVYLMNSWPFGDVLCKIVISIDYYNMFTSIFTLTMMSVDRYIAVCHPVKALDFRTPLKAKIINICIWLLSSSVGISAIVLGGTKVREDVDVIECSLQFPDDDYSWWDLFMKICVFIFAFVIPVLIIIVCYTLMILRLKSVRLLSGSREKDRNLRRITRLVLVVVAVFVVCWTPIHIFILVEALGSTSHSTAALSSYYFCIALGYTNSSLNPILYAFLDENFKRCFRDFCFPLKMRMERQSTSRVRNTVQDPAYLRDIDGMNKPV
Sequence of Mu-type opioid receptor (Rattus norvegicus) (P33535 whole entry): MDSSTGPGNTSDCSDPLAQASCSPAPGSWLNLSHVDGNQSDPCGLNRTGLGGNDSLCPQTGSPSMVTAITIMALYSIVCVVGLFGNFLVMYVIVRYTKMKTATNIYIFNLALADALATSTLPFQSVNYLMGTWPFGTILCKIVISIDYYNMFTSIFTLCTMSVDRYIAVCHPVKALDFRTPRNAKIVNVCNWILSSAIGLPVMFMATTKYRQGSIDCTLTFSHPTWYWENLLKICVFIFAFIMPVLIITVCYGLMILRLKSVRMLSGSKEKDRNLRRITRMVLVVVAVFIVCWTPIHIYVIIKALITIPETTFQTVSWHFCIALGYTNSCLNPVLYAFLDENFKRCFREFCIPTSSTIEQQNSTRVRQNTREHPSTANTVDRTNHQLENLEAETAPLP
T1 sequence (P33535 whole entry): as above
Sequence of Delta-type opioid receptor (Rattus norvegicus) (P33533 whole entry): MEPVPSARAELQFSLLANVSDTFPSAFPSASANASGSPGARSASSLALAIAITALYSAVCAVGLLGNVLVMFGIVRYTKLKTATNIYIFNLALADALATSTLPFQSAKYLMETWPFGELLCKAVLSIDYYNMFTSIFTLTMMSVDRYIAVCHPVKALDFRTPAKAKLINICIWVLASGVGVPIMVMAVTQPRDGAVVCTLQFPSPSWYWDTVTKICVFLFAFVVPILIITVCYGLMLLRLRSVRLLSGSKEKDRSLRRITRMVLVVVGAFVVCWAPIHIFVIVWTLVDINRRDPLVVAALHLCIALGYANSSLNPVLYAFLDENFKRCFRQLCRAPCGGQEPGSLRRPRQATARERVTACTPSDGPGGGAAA
T2 sequence (P33533 whole entry): as above

Work on C=CCN1C[C@H](C)N([C@H](c2ccc(C(=O)N(CC)CC)cc2)c2cccc(OC)c2)C[C@H]1C yielded an inhibition [1] of 67%.
For NC(=O)[C@@H]1CSSC[C@@H](NC(=O)[C@@H](N)Cc2ccc(O)cc2)C(=O)N[C@@H](Cc2ccccc2)C(=O)N[C@@H](Cc2cccc3ccccc23)C(=O)N1 (H-Y[dC]F[1Nal]C-NH2; disulfide 2-5), the Ki (Mu-type opioid receptor [2]) was 2.5 nM, the Ki [3] was 7.1 nM and the Ki [4] was 11 nM. It also gave an Efficacy [5] of 88%, an Efficacy [6] of 15% and an Efficacy [7] of 100%.
For NC(=O)[C@@H]1CSCSC[C@@H](NC(=O)[C@@H](N)Cc2ccc(O)cc2)C(=O)N[C@@H](Cc2ccccc2)C(=O)N[C@@H](Cc2cccc3ccccc23)C(=O)N1 (H-Y[dC]F[1Nal]C-NH2; linker 2-5 via CH2), the Ki (Mu-type opioid receptor [2]) was 0.61 nM, the Ki [3] was 5.2 nM and the Ki [4] was 6 nM. For the same compound, the Efficacy [5] was 100%, the Efficacy [6] was 22% and the Efficacy [7] was 87%.
NC(=O)[C@@H]1CSSC[C@@H](NC(=O)[C@@H](N)Cc2ccc(O)cc2)C(=O)N[C@@H](Cc2ccccc2)C(=O)N[C@@H](Cc2ccc3ccccc3c2)C(=O)N1 (H-Y[dC]F[2Nal]C-NH2; disulfide 2-5) was tested, and the Ki (Mu-type opioid receptor [2]) was 1.2 nM, the Ki [3] was 11 nM and the Ki [4] was 5.9 nM. It also gave an Efficacy [5] of 90%, an Efficacy [6] of 2% and an Efficacy [7] of 49%.
NC(=O)[C@@H]1CSCSC[C@@H](NC(=O)[C@@H](N)Cc2ccc(O)cc2)C(=O)N[C@@H](Cc2ccccc2)C(=O)N[C@@H](Cc2ccc3ccccc3c2)C(=O)N1 (H-Y[dC]F[2Nal]C-NH2; linker 2-5 via CH2) gave a Ki (Mu-type opioid receptor [2]) of 0.47 nM, a Ki [3] of 0.48 nM and a Ki [4] of 1.3 nM. It also gave an Efficacy [5] of 99%, an Efficacy [6] of 7% and an Efficacy [7] of 89%. It also gave an EC50 (Mu-type opioid receptor [8]) of 1.2 nM, an EC50 [9] of 12 nM and a Ki [10] of 2.1 nM. It also gave an EC50 [11] of 36 nM, an inhibition [1] of 37% and an inhibition [12] of 55%.
With NC(=O)[C@@H]1CSSC[C@@H](NC(=O)[C@@H](N)Cc2ccc(O)cc2)C(=O)N[C@@H](Cc2cccc3ccccc23)C(=O)N[C@@H](Cc2ccccc2)C(=O)N1 (H-Y[dC][1Nal]FC-NH2; disulfide 2-5) the Ki (Mu-type opioid receptor [2]) was 0.08 nM, the Ki [3] was 34 nM and the Ki [4] was 21 nM. The Efficacy [5] was 33%, the Efficacy [6] was 0% and the Efficacy [7] was 59%. The Ratio Ki [13] was > 10.
With NC(=O)[C@@H]1CSCSC[C@@H](NC(=O)[C@@H](N)Cc2ccc(O)cc2)C(=O)N[C@@H](Cc2cccc3ccccc23)C(=O)N[C@@H](Cc2ccccc2)C(=O)N1 (H-Y[dC][1Nal]FC-NH2; linker 2-5 via CH2) the Ki (Mu-type opioid receptor [2]) was 0.33 nM, the Ki [3] was 34 nM and the Ki [4] was 5.8 nM. It also gave an Efficacy [5] of 91%, an Efficacy [6] of 23% and an Efficacy [7] of 77%. For the same compound, the Ratio Ki [13] was > 10.
NC(=O)[C@@H]1CSSC[C@@H](NC(=O)[C@@H](N)Cc2ccc(O)cc2)C(=O)N[C@@H](Cc2ccc3ccccc3c2)C(=O)N[C@@H](Cc2ccccc2)C(=O)N1 (H-Y[dC][2Nal]FC-NH2; disulfide 2-5) was tested, and the Ki (Mu-type opioid receptor [2]) was 0.72 nM, the Ki [3] was 55 nM and the Ki [4] was 145 nM. It also gave an Efficacy [5] of 34%, an Efficacy [6] of 0.7% and an Efficacy [7] of 7.5%. For the same compound, the Ratio Ki [13] was > 10 and the Ratio Ki [14] was > 10.
Compound NC(=O)[C@@H]1CSCSC[C@@H](NC(=O)[C@@H](N)Cc2ccc(O)cc2)C(=O)N[C@@H](Cc2ccc3ccccc3c2)C(=O)N[C@@H](Cc2ccccc2)C(=O)N1 (H-Y[dC][2Nal]FC-NH2; linker 2-5 via CH2) has a Ki (Mu-type opioid receptor [2]) of 0.47 nM, a Ki [3] of 15 nM and a Ki [4] of 69 nM. It also gave an Efficacy [5] of 34%, an Efficacy [6] of 23% and an Efficacy [7] of 35%. The Ratio Ki [13] was > 10 and the Ratio Ki [14] was > 10.

Reference: ChEMBL document CHEMBL1154182 (J Med Chem, 2009)
